Measurements reported in ChEMBL document CHEMBL1131066, “2-Substituted aminopyrido[2,3-d]pyrimidin-7(8H)-ones. structure-activity relationships against selected tyrosine kinases and in vitro and in vivo anticancer activity” (J Med Chem, 1998).

Legend:
HT-29 [1] = assay: Difference in days for treated (T) and control (C) HT-29 cell tumors to reach 750 mg in mice at […] peroral dose, days 15-29 administration; assay type: functional, Mus musculus; details: route oral
C6 [2] = assay: Ratio of treated and control C6 glioma cell tumor mass in mice at 10 mg/kg peroral dose, days 1-15 administration; assay type: functional, Mus musculus; details: route oral
Outline: (§1)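 Nude mice (NCr nu/nu), 6–8 per group, 18–22 g, tumor fragments implanted in right axilla on day 0 (A431, C6, MCF-7, or NIH3T3 carrying human PDGF receptor), dosed by average cage weight; vehicle 50 mM sodium lactate buffer pH 4.0 unless suspended in 0.5% methyl cellulose. %T/C = median treated/median control tumor mass ×100, last therapy day.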

COLO 205 [3] = assay: Net reduction in tumor burden between first and last treatments of COLO 205 cell tumors in mice at […] peroral dose, days 9-23 administration; assay type: functional, Mus musculus; details: route oral
C6 [4] = assay: C6 cell growth in soft agar with discontinued treatment; assay type: functional, cell-based, Rattus norvegicus; details: Rattus norvegicus, C6
Outline: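 C6 rat glioma cells given 3-day exposure to a concentration series, then washed free of inhibitor and plated in drug-free soft agar; colonies stained and counted after two weeks. IC50; mean of two experiments, each in duplicate.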

Mus musculus [5] = assay: Difference in days for treated (T) and control (C) PDGF-transfected mouse fibroblast tumors to reach 750 mg in mice at 12 mg/kg peroral dose, days 1-15 administration; assay type: functional; details: route oral
Outline: (§2)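 Nude mice (NCr nu/nu), 18–22 g, 6–8 per group, randomized and implanted with serially passaged tumor fragments in the right axilla on day 0. Dosed by average cage weight. Vehicle was 50 mM sodium lactate buffer, pH 4.0, or a 0.5% methyl cellulose suspension for one compound. Cisplatin was given in saline. T − C is the difference in days for treated and control tumors to reach 750 mg.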

[6] = molecular target: Platelet-derived growth factor receptor beta (Mus musculus, UniProt P05622); assay: Inhibitory concentration was evaluated against Platelet-derived growth factor receptor beta (PDGFr) tyrosine kinase
Chain of Platelet-derived growth factor receptor beta (P05622 whole entry): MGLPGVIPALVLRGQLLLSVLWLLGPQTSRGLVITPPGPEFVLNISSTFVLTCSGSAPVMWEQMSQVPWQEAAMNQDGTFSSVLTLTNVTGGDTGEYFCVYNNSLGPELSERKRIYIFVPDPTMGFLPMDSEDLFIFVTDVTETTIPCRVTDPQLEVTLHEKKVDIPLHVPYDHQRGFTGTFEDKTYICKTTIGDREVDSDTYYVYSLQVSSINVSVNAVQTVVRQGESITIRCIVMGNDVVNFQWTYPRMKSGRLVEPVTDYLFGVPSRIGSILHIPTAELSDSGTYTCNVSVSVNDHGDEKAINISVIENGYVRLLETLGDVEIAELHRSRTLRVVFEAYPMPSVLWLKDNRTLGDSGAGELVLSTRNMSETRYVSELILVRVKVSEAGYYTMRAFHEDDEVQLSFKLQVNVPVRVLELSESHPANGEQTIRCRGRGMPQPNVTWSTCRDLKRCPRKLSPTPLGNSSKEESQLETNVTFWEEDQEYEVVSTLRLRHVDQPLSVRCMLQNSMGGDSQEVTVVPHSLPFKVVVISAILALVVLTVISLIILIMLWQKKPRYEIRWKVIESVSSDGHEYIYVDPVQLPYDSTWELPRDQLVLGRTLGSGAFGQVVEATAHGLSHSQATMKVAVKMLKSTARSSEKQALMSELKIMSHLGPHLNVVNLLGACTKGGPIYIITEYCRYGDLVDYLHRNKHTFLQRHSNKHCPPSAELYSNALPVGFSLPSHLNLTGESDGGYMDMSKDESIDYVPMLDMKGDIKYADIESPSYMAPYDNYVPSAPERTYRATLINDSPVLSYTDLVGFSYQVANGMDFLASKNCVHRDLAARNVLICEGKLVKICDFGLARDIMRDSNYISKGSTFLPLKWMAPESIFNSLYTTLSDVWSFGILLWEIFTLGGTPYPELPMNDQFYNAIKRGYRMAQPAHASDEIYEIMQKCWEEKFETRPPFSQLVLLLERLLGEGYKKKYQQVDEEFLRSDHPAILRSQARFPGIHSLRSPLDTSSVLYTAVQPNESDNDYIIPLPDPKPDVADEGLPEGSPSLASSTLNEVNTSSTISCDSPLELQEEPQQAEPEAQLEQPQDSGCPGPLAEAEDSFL

[7] = molecular target: Platelet-derived growth factor receptor (Mus musculus, UniProt P05622+P26618); assay: Inhibition of PDGF-induced autophosphorylation of PDGF-R in NIH3T3 cells
SK-OV-3 [8] = assay: Weight change of SK-OV-3 cell tumors in mice at […] peroral dose, days 15-29 administration; assay type: functional, organism-based; design: dose 8.9 mg/kg
C6 [9] = assay: Net reduction in tumor burden between first and last treatments of C6 glioma cell tumors in mice at 10 mg/kg peroral dose, days 1-15 administration; assay type: functional, Mus musculus; details: route oral
Outline: (§3)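 NCr nu/nu nude mice (18–22 g, 6–8 per group, randomized) had tumor fragments, kept by serial passage in nude mice, implanted in the right axilla on day 0. Mice were dosed by average cage weight on the listed days, over a range from toxic to ineffective doses. Vehicle was 50 mM sodium lactate pH 4.0 or 0.5% methyl cellulose suspension. Net log cell kill was taken between first and last treatments.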

A-431 [10] = assay: Difference in days for treated (T) and control (C) A431 cell tumors to reach 750 mg in mice at 5 mg/kg peroral dose, days 7-21 administration; assay type: functional, Mus musculus; details: route oral; outline: as §2
A-431 [11] = assay: Net reduction in tumor burden between first and last treatments of A431 cell tumors in mice at 5 mg/kg peroral dose, days 7-21 administration; assay type: functional, Mus musculus; details: route oral; outline: as §3
Mus musculus [12] = assay: Weight change in PDGF-transfected mouse fibroblasts in mice at 12 mg/kg peroral dose, days 1-15 administration; assay type: functional; details: route oral
Outline: (§4)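 Tumor-bearing nude mice (NCr nu/nu, 18–22 g, 6–8 per group) were implanted in the right axilla with tumor fragments on day 0 and dosed by average cage weight. Vehicle was 50 mM sodium lactate pH 4.0, or 0.5% methyl cellulose suspension; cisplatin was given in saline. Host body weight change is given as the maximum treatment-related weight loss.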

Mus musculus [13] = assay: Ratio of treated and control PDGF-transfected mouse fibroblast tumor mass in mice at 12 mg/kg peroral dose, days 1-15 administration; assay type: functional; details: route oral; outline: as §1
HT-29 [14] = assay: Weight change of HT-29 cell tumors in mice at […] peroral dose, days 15-29 administration; assay type: functional, organism-based; design: dose 8.3 mg/kg; details: Mus musculus
COLO 205 [15] = assay: Ratio of treated and control COLO 205 cell tumor mass in mice at […] peroral dose, days 9-23 administration; assay type: functional, Mus musculus; details: route oral
SK-OV-3 [16] = assay: Ratio of treated and control SKOV-3 cell tumor mass in mice at […] peroral dose, days 15-29 administration; assay type: functional; details: route oral
NIH3T3 [17] = assay: Inhibition of NIH3T3 proliferation by sulforhodamine B assay; assay type: functional, cell-based, Mus musculus; details: Mus musculus, NIH3T3
A-431 [18] = assay: Weight change of A431 cell tumors in mice at 5 mg/kg peroral dose, days 7-21 administration; assay type: functional, Mus musculus; details: route oral; outline: as §4
[19] = molecular target: Proto-oncogene tyrosine-protein kinase Src (Gallus gallus, UniProt P00523); assay: Inhibition of avian c-Src tyrosine kinase
COLO 205 [20] = assay: Difference in days for treated (T)and control (C) COLO 205 cell tumors to reach 750 mg in mice at […] peroral dose, days 9-23 administration; assay type: functional, Mus musculus; details: route oral
MCF7 [21] = assay: Ratio of treated and control MCF-7 tumor mass in mice at 5 mg/kg peroral dose, days 1-15 administration; assay type: functional, Mus musculus; details: route oral; outline: as §1
[22] = molecular target: Platelet-derived growth factor receptor (PDGFr) (Rattus norvegicus, UniProt P20786+Q05030); assay: Inhibition of PDGF-induced autophosphorylation of PDGF-R in C6 cells
C6 [23] = assay: Difference in days for treated (T) and control (C) C6 glioma cell tumors to reach 750 mg in mice at 10 mg/kg peroral dose, days 1-15 administration; assay type: functional, Mus musculus; details: route oral; outline: as §2
Mus musculus [24] = assay: Net reduction in tumor burden between the first and last treatments of PDGF-transfected fibroblast cells in mice at 12 mg/kg peroral dose, days 1-15 administration; assay type: functional; details: route oral; outline: as §3
A-431 [25] = assay: Ratio of treated and control A431 cell tumor mass in mice at 5 mg/kg peroral dose, days 7-21 administration; assay type: functional, Mus musculus; details: route oral; outline: as §1
C6 [26] = assay: C6 cell growth in soft agar with continuous treatment; assay type: functional, cell-based, Rattus norvegicus; details: Rattus norvegicus, C6
Outline: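 C6 rat glioma cells (F10 Ham's with 15% horse serum, 2.5% fetal calf serum) exposed 3 days to a concentration series, then plated in soft agar with compound still present at the same concentration; colonies stained and counted after two weeks. IC50; mean of two experiments, each in duplicate.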

[27] = molecular target: Fibroblast growth factor receptor 1 (Homo sapiens, UniProt P11362); assay: Inhibition of fibroblast growth factor receptor (FGFr)
Chain of Fibroblast growth factor receptor 1 (P11362 whole entry): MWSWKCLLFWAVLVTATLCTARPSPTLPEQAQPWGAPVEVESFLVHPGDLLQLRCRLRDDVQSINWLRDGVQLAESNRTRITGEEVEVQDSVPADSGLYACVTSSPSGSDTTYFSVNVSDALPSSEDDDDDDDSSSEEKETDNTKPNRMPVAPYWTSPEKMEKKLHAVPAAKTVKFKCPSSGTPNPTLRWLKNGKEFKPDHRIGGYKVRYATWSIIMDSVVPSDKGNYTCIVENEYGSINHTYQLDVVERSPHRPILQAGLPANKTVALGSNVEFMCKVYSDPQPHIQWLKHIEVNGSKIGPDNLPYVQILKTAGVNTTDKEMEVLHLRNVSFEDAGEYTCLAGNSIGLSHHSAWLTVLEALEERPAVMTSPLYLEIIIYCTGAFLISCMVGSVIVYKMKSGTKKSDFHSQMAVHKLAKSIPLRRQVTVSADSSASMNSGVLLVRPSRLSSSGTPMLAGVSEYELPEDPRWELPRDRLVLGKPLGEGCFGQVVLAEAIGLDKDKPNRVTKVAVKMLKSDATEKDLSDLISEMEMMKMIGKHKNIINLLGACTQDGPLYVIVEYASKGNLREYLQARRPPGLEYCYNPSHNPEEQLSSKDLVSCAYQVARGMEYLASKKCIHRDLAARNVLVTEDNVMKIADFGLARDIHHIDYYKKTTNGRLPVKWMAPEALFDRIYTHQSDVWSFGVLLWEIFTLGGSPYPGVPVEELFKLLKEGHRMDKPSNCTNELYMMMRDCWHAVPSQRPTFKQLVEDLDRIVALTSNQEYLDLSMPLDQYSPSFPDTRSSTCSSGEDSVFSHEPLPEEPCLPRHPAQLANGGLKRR
Outline: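 Recombinant kinases (PDGFr-β, FGFr-1, c-Src), enzyme inhibition IC50. Mean of at least two separate determinations, each done in triplicate; replicate values typically varied under 30%.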

MCF7 [28] = assay: Weight change for MCF-7 cell tumors in mice at 5 mg/kg peroral dose, days 1-15 administration; assay type: functional, organism-based; design: dose 5 mg/kg; details: Mus musculus; outline: as §4
MCF7 [29] = assay: Net reduction in tumor burden between first and last treatments of MCF-7 cells in mice at 5 mg/kg peroral dose, days 1-15 administration; assay type: functional, Mus musculus; details: route oral; outline: as §3
MCF7 [30] = assay: Difference in days for treated (T) and control (C) MCF-7 cell tumors to reach 750 mg in mice at 5 mg/kg peroral dose, days 1-15 administration; assay type: functional, Mus musculus; details: route oral; outline: as §2
NIH3T3 [31] = assay: Growth of NIH3T3 cell colonies in soft agar with discontinued treatment; assay type: functional, cell-based; details: Mus musculus
Outline: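 PDGF-B-transfected NIH3T3 (NIH3T3/PDGF) cells exposed 3 days to a concentration series, washed free of inhibitor, plated in drug-free soft agar; colonies stained and counted after two weeks. IC50; mean of two experiments, each in duplicate.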

SK-OV-3 [32] = assay: Difference in days for treated (T) and control (C) SKOV-3 cell tumors to reach 750 mg in mice at […] peroral dose, days 15-29 administration; assay type: functional; details: route oral
C6 [33] = assay: Weight change of C6 glioma tumor cells in mice at 10 mg/kg peroral dose, days 1-15 administration; assay type: functional, Mus musculus; details: route oral; outline: as §4
COLO 205 [34] = assay: Weight change of COLO 205 cell tumors in mice at […] peroral dose, days 9-23 administration; assay type: functional, organism-based; design: dose 8.9 mg/kg; details: Mus musculus
NIH3T3 [35] = assay: Growth of NIH3T3 cell colonies in soft agar with continuous treatment; assay type: functional, cell-based; details: Mus musculus
Outline: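 Soft agar cloning used PDGF-B-transfected NIH3T3 (NIH3T3/PDGF) cells. Cells were exposed 3 days to a concentration series, then plated in soft agar with the matching compound concentration kept present. Colonies were stained and counted after two weeks. IC50; mean of two experiments, each in duplicate.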

C6 [36] = assay: Inhibition of C6 cell proliferation in sulforhodamine B assay; assay type: functional, cell-based, Rattus norvegicus; details: Rattus norvegicus, C6
Outline: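 C6 rat glioma cells (F10 Ham's, 15% horse serum, 2.5% fetal calf serum) seeded and allowed 24 h to attach, then given serial 2-fold compound dilutions; 4 d at 37 °C, 5% CO2; growth read by sulforhodamine B staining. IC50; mean of two experiments, each in triplicate.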

CCN(CC)CCOc1ccc(Nc2ncc3cc(-c4c(Cl)cccc4Cl)c(=O)n(CC)c3n2)cc1
T-C (HT-29 [1]): -4.8 days
Ratio (C6 [2]): 56%
Net cell kill (COLO 205 [3]): -0.2 log10
IC50 (C6 [4]): 400 nM
T-C (Mus musculus [5]): 5.9 days
IC50 [6]: 150 nM
IC50 [7]: 1.7 nM
Weight change (SK-OV-3 [8]): Weight gain
Net cell kill (C6 [9]): -0.9 log10
T-C (A-431 [10]): 3.3 days
Net cell kill (A-431 [11]): -0.6 log10
Weight change (Mus musculus [12]): -2.6 g
Ratio (Mus musculus [13]): 13%
Weight change (HT-29 [14]): Weight gain
Ratio (COLO 205 [15]): 57%
Ratio (SK-OV-3 [16]): 106%
IC50 (NIH3T3 [17]): 410 nM
Weight change (A-431 [18]): -2.7 g
IC50 [19]: 17 nM
T-C (COLO 205 [20]): 10.3 days
Ratio (MCF7 [21]): 51%
IC50 [22]: 1 nM
T-C (C6 [23]): 3 days
Net cell kill (Mus musculus [24]): -1.2 log10
Ratio (A-431 [25]): 96%
IC50 (C6 [26]): 120 nM
IC50 [27]: 30 nM
Weight change (MCF7 [28]): Weight gain
Net cell kill (MCF7 [29]): 0.2 log10
T-C (MCF7 [30]): 18.3 days
IC50 (NIH3T3 [31]): 17 nM
T-C (SK-OV-3 [32]): -0.8 days
Weight change (C6 [33]): -1.2 g
Weight change (COLO 205 [34]): Weight gain
IC50 (NIH3T3 [35]): 1.5 nM
IC50 (C6 [36]): 350 nM
